In PMC4887451 (Natural product communications, 2015):
In brackets after ≈: the same amount, converted by molar mass.

Assays:
Type in all cases: cell-based
[1] = tested on: Trypanosoma brucei brucei; test: antitrypanosomal Alamar Blue assay on Trypanosoma brucei trypomastigotes
Summary of the method: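 Trypomastigote cultures of T. brucei brucei exposed to test compound, with viability read by Alamar Blue. DFMO served as positive control.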

[2] = tested on: Candida glabrata ATCC 90030; test: antifungal screening; details: Nakaseomyces glabratus, ATCC90030, read-out: IC50 against Candida glabrata
Summary of the method: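 Tested alongside C. albicans ATCC 90028, C. krusei ATCC 6258, Cryptococcus neoformans ATCC 90113 and Aspergillus fumigatus ATCC 204305, following a previously described procedure. IC50 derived by curve fitting. Amphotericin B was the positive control.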

[3] = tested on: chloroquine-sensitive (D6) Plasmodium falciparum; test: antiplasmodial screening by plasmodial LDH activity, D6 strain; details: for selectivity index (SI), ratio of VERO IC50 to D6 IC50: VERO mammalian cell line
[4] = tested on: chloroquine-resistant (W2) Plasmodium falciparum; test: antiplasmodial screening by plasmodial LDH activity, W2 strain; details: for selectivity index (SI), ratio of VERO IC50 to W2 IC50: VERO mammalian cell line

C=C[C@]1(C)CC[C@H](C(C)(C)O[C@@H]2O[C@H](CO[C@@H]3OC[C@@H](O)[C@H](O)[C@H]3O)[C@@H](O)[C@H](O)[C@H]2O)O1 (relative stereo) [Compound 9, (3S, 6R) cis-linalool 3,6 oxide, O-β-D-xylopyranosyl-(1″→6′)-β-D-glucopyranoside]
IC50, trypanocidal activity against Trypanosoma brucei brucei [1]: 8.18 mg/L (≈ 17.6 µM)
IC90, trypanocidal activity against Trypanosoma brucei brucei [1]: > 10 mg/L

C[C@@H]1[C@H](O)[C@@H](C)/C=C/C=C/C=C/C=C/C=C/C=C/C=C/[C@H](O[C@@H]2O[C@H](C)[C@@H](O)[C@H](N)[C@@H]2O)C[C@@H]2O[C@](O)(C[C@@H](O)C[C@@H](O)[C@H](O)CC[C@@H](O)C[C@@H](O)CC(=O)O[C@H]1C)C[C@H](O)[C@H]2C(=O)O [AMB, amphotericin B, reference compound]
IC50 [2]: 0.34 mg/L (≈ 0.368 µM)

C[C@@H]1O[C@@H](Oc2cc(O)c3c(=O)c(O)c(-c4ccc(O)c(O)c4)oc3c2)[C@H](O)[C@H](O)[C@H]1O [Compound 15, quercetin-7-O-α-L-rhamnopyranoside]
IC50, trypanocidal activity against Trypanosoma brucei brucei [1]: 9.02 mg/L (≈ 20.1 µM)
IC90, trypanocidal activity against Trypanosoma brucei brucei [1]: > 10 mg/L

O=c1c(O)c(-c2ccc(O)c(O)c2)oc2cc(O)cc(O)c12 [Compound 16, quercetin]
IC50 [2]: 8.66 mg/L (≈ 28.7 µM)

COC(=O)C1(O)CC(O)C(OC(=O)/C=C/c2ccc(O)c(O)c2)C(OC(=O)/C=C/c2ccc(O)c(O)c2)C1 (centres unmarked) [Compound 20, 4,5-dicaffeoyl quinic acid methyl ester]
selectivity index (SI), ratio of VERO IC50 to D6 IC50 [3]: > 1.4
IC50 against chloroquine-sensitive (D6) Plasmodium falciparum ([3]; plasmodial LDH activity): 3.29 mg/L (≈ 6.2 µM)
selectivity index (SI), ratio of VERO IC50 to W2 IC50 [4]: > 1
IC50 against chloroquine-resistant (W2) Plasmodium falciparum ([4]; plasmodial LDH activity): 4.53 mg/L (≈ 8.54 µM)

NCCCC(N)(C(=O)O)C(F)F (centres unmarked) [DFMO, difluoromethylornithine, reference compound]
IC50, trypanocidal activity against Trypanosoma brucei brucei [1]: 2.30 mg/L (≈ 12.6 µM)
IC90, trypanocidal activity against Trypanosoma brucei brucei [1]: 5.20 mg/L (≈ 28.5 µM)

CCN(CC)CCCC(C)Nc1ccnc2cc(Cl)ccc12 (centres unmarked) [chloroquine, reference compound]
selectivity index (SI), ratio of VERO IC50 to D6 IC50 [3]: > 9
selectivity index (SI), ratio of VERO IC50 to W2 IC50 [4]: > 2.1
